Measured values reported in ChEMBL document CHEMBL5303300, “EUbOPEN Chemogenomics Library - Multiplex” (2023).
“And” between values parts separate entries of the source, which are not always exact repeats. Equal entries are not always repeated.

System: Fibroblast
Assay: Multiplex assay against human fibroblast
Type: toxicity, cell-based
Conditions: number of replicates 2
How it was run: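 Four dyes were applied at seeding to live cells: Hoechst33342, BioTracker Green Microtubule Cytoskeleton Dye, MitoTracker Red and Annexin V Alexa Fluor 680. Imaging after compound addition used a CQ1 microscope at 37°C and 5% CO2. CellPathfinder machine-learning gating then sorted cells into Hoechst high-intensity objects or normal cells, normal cells into healthy, pyknosed or fragmented nuclei, and pyknosed cells into mitotic or apoptotic, with tubulin, mitochondrial-mass and membrane-permeability phenotypes given as per cents of healthy-nucleus cells.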

[1] = 12 h, 1 µM, compound concentration 1 uM
[2] = 12 h, 10 µM, compound concentration 10 uM
[3] = 24 h, 1 µM, compound concentration 1 uM
[4] = 24 h, 10 µM, compound concentration 10 uM
[5] = 48 h, 1 µM, compound concentration 1 uM
[6] = 48 h, 10 µM, compound concentration 10 uM

SMILES: C=CC(=O)Nc1ccc2[nH]c(=O)n(C3CCN(Cc4ccc(-c5ccc6c(c5)NC(=O)CO6)cc4)CC3)c2c1 [RL2578]
- Population Apoptotic (%) [1]: 34% and 40%
- Population Fragmented Nuclei (%) [1]: 12% and 8%
- Population Healthy Nuclei (%) [1]: 72% and 66%
- Population Hoechst High Intensity Objects (%) [1]: 0%
- Population Membrane Permeable-Phenotype (%) [1]: 4%
- Population Mitochondria Different-Phenotype (%) [1]: 3%
- Population Mitotic Cells (%) [1]: 65% and 60%
- Population Normal (%) [1]: 100%
- Population Pyknosed Nuclei (%) [1]: 15% and 25%
- Population Tubulin-Different-Phenotype (%) [1]: 13% and 15%
- Total Cell Count [1]: 173 and 180
- Population Apoptotic (%) [2]: 46% and 29%
- Population Fragmented Nuclei (%) [2]: 26% and 23%
- Population Healthy Nuclei (%) [2]: 65% and 67%
- Population Hoechst High Intensity Objects (%) [2]: 0%
- Population Membrane Permeable-Phenotype (%) [2]: 5% and 4%
- Population Mitochondria Different-Phenotype (%) [2]: 0% and 4%
- Population Mitotic Cells (%) [2]: 53% and 70%
- Population Normal (%) [2]: 99% and 100%
- Population Pyknosed Nuclei (%) [2]: 8%
- Population Tubulin-Different-Phenotype (%) [2]: 45% and 35%
- Total Cell Count [2]: 324 and 315
- Population Apoptotic (%) [3]: 48% and 55%
- Population Fragmented Nuclei (%) [3]: 6% and 14%
- Population Healthy Nuclei (%) [3]: 73% and 65%
- Population Hoechst High Intensity Objects (%) [3]: 0%
- Population Membrane Permeable-Phenotype (%) [3]: 3%
- Population Mitochondria Different-Phenotype (%) [3]: 4% and 0%
- Population Mitotic Cells (%) [3]: 51% and 44%
- Population Normal (%) [3]: 100%
- Population Pyknosed Nuclei (%) [3]: 19% and 20%
- Population Tubulin-Different-Phenotype (%) [3]: 18% and 19%
- Total Cell Count [3]: 169 and 214
- Population Apoptotic (%) [4]: 63% and 50%
- Population Fragmented Nuclei (%) [4]: 29% and 26%
- Population Healthy Nuclei (%) [4]: 65% and 69%
- Population Hoechst High Intensity Objects (%) [4]: 0%
- Population Membrane Permeable-Phenotype (%) [4]: 2%
- Population Mitochondria Different-Phenotype (%) [4]: 5% and 4%
- Population Mitotic Cells (%) [4]: 36% and 50%
- Population Normal (%) [4]: 99%
- Population Pyknosed Nuclei (%) [4]: 5% and 3%
- Population Tubulin-Different-Phenotype (%) [4]: 36% and 24%
- Total Cell Count [4]: 377 and 407
- Population Apoptotic (%) [5]: 86% and 67%
- Population Fragmented Nuclei (%) [5]: 14% and 17%
- Population Healthy Nuclei (%) [5]: 71% and 65%
- Population Hoechst High Intensity Objects (%) [5]: 0%
- Population Membrane Permeable-Phenotype (%) [5]: 5% and 6%
- Population Mitochondria Different-Phenotype (%) [5]: 0%
- Population Mitotic Cells (%) [5]: 13% and 32%
- Population Normal (%) [5]: 100% and 99%
- Population Pyknosed Nuclei (%) [5]: 14% and 17%
- Population Tubulin-Different-Phenotype (%) [5]: 14% and 8%
- Total Cell Count [5]: 160 and 217
- Population Apoptotic (%) [6]: 78% and 76%
- Population Fragmented Nuclei (%) [6]: 29%
- Population Healthy Nuclei (%) [6]: 66% and 67%
- Population Hoechst High Intensity Objects (%) [6]: 0%
- Population Membrane Permeable-Phenotype (%) [6]: 0% and 2%
- Population Mitochondria Different-Phenotype (%) [6]: 2% and 1%
- Population Mitotic Cells (%) [6]: 21% and 23%
- Population Normal (%) [6]: 100% and 99%
- Population Pyknosed Nuclei (%) [6]: 4% and 2%
- Population Tubulin-Different-Phenotype (%) [6]: 18% and 13%
- Total Cell Count [6]: 424 and 452

SMILES: CCCN(CCc1cccs1)[C@H]1CCc2c(O)cccc2C1 [ROTIGOTINE]
- Population Apoptotic (%) [1]: 73% and 35%
- Population Fragmented Nuclei (%) [1]: 9% and 11%
- Population Healthy Nuclei (%) [1]: 76% and 71%
- Population Hoechst High Intensity Objects (%) [1]: 0%
- Population Membrane Permeable-Phenotype (%) [1]: 6% and 3%
- Population Mitochondria Different-Phenotype (%) [1]: 2% and 0%
- Population Mitotic Cells (%) [1]: 26% and 64%
- Population Normal (%) [1]: 100% and 99%
- Population Pyknosed Nuclei (%) [1]: 14% and 16%
- Population Tubulin-Different-Phenotype (%) [1]: 15% and 10%
- Population Fragmented Nuclei (%) [2]: 17% and 18%
- Population Healthy Nuclei (%) [2]: 78% and 73%
- Population Hoechst High Intensity Objects (%) [2]: 0%
- Population Membrane Permeable-Phenotype (%) [2]: 0% and 1%
- Population Mitochondria Different-Phenotype (%) [2]: 0% and 1%
- Population Mitotic Cells (%) [2]: 50% and 86%
- Population Normal (%) [2]: 100%
- Population Pyknosed Nuclei (%) [2]: 4% and 7%
- Population Tubulin-Different-Phenotype (%) [2]: 13% and 14%
- Population Apoptotic (%) [3]: 52% and 46%
- Population Fragmented Nuclei (%) [3]: 9% and 12%
- Population Healthy Nuclei (%) [3]: 81% and 75%
- Population Hoechst High Intensity Objects (%) [3]: 0%
- Population Membrane Permeable-Phenotype (%) [3]: 4%
- Population Mitochondria Different-Phenotype (%) [3]: 0% and 1%
- Population Mitotic Cells (%) [3]: 47% and 53%
- Population Normal (%) [3]: 100% and 99%
- Population Pyknosed Nuclei (%) [3]: 9% and 12%
- Population Tubulin-Different-Phenotype (%) [3]: 7% and 6%
- Population Fragmented Nuclei (%) [4]: 24% and 14%
- Population Healthy Nuclei (%) [4]: 71% and 80%
- Population Hoechst High Intensity Objects (%) [4]: 0%
- Population Membrane Permeable-Phenotype (%) [4]: 1% and 0%
- Population Mitochondria Different-Phenotype (%) [4]: 0% and 2%
- Population Normal (%) [4]: 100%
- Population Pyknosed Nuclei (%) [4]: 3% and 5%
- Population Tubulin-Different-Phenotype (%) [4]: 10% and 8%
- Population Apoptotic (%) [5]: 36% and 68%
- Population Fragmented Nuclei (%) [5]: 11% and 13%
- Population Healthy Nuclei (%) [5]: 82% and 79%
- Population Hoechst High Intensity Objects (%) [5]: 0%
- Population Membrane Permeable-Phenotype (%) [5]: 3% and 2%
- Population Mitochondria Different-Phenotype (%) [5]: 0%
- Population Mitotic Cells (%) [5]: 63% and 31%
- Population Normal (%) [5]: 100%
- Population Pyknosed Nuclei (%) [5]: 5% and 7%
- Population Tubulin-Different-Phenotype (%) [5]: 5% and 3%
- Population Apoptotic (%) [6]: 87% and 80%
- Population Fragmented Nuclei (%) [6]: 19% and 20%
- Population Healthy Nuclei (%) [6]: 76% and 77%
- Population Hoechst High Intensity Objects (%) [6]: 0%
- Population Membrane Permeable-Phenotype (%) [6]: 3% and 1%
- Population Mitochondria Different-Phenotype (%) [6]: 0%
- Population Mitotic Cells (%) [6]: 12% and 20%
- Population Normal (%) [6]: 100%
- Population Pyknosed Nuclei (%) [6]: 4% and 2%
- Population Tubulin-Different-Phenotype (%) [6]: 9% and 3%

SMILES: CC(C)N(CCCCOCC(=O)NS(C)(=O)=O)c1cnc(-c2ccccc2)c(-c2ccccc2)n1 [SELEXIPAG]
- Population Apoptotic (%) [1]: 54% and 38%
- Population Fragmented Nuclei (%) [1]: 4% and 10%
- Population Healthy Nuclei (%) [1]: 77% and 72%
- Population Hoechst High Intensity Objects (%) [1]: 0%
- Population Membrane Permeable-Phenotype (%) [1]: 4%
- Population Mitochondria Different-Phenotype (%) [1]: 2% and 0%
- Population Mitotic Cells (%) [1]: 45% and 61%
- Population Normal (%) [1]: 100%
- Population Pyknosed Nuclei (%) [1]: 18% and 16%
- Population Tubulin-Different-Phenotype (%) [1]: 10% and 11%
- Total Cell Count [1]: 168 and 186
- Population Apoptotic (%) [2]: 56% and 54%
- Population Fragmented Nuclei (%) [2]: 7% and 14%
- Population Healthy Nuclei (%) [2]: 61% and 63%
- Population Hoechst High Intensity Objects (%) [2]: 0%
- Population Membrane Permeable-Phenotype (%) [2]: 0% and 6%
- Population Mitochondria Different-Phenotype (%) [2]: 1%
- Population Mitotic Cells (%) [2]: 43% and 45%
- Population Normal (%) [2]: 100% and 99%
- Population Pyknosed Nuclei (%) [2]: 31% and 21%
- Population Tubulin-Different-Phenotype (%) [2]: 2% and 10%
- Total Cell Count [2]: 148 and 221
- Population Apoptotic (%) [3]: 58% and 50%
- Population Fragmented Nuclei (%) [3]: 8% and 14%
- Population Healthy Nuclei (%) [3]: 75% and 65%
- Population Hoechst High Intensity Objects (%) [3]: 0%
- Population Membrane Permeable-Phenotype (%) [3]: 6% and 4%
- Population Mitochondria Different-Phenotype (%) [3]: 0%
- Population Mitotic Cells (%) [3]: 41% and 50%
- Population Normal (%) [3]: 99% and 100%
- Population Pyknosed Nuclei (%) [3]: 16% and 20%
- Population Tubulin-Different-Phenotype (%) [3]: 7% and 8%
- Total Cell Count [3]: 175 and 190
- Population Apoptotic (%) [4]: 56% and 50%
- Population Fragmented Nuclei (%) [4]: 6% and 13%
- Population Healthy Nuclei (%) [4]: 63% and 65%
- Population Hoechst High Intensity Objects (%) [4]: 0%
- Population Membrane Permeable-Phenotype (%) [4]: 2% and 6%
- Population Mitochondria Different-Phenotype (%) [4]: 1%
- Population Mitotic Cells (%) [4]: 43% and 50%
- Population Normal (%) [4]: 100% and 99%
- Population Pyknosed Nuclei (%) [4]: 30% and 21%
- Population Tubulin-Different-Phenotype (%) [4]: 6% and 8%
- Total Cell Count [4]: 152 and 221
- Population Apoptotic (%) [5]: 80% and 40%
- Population Fragmented Nuclei (%) [5]: 8% and 11%
- Population Healthy Nuclei (%) [5]: 79% and 75%
- Population Hoechst High Intensity Objects (%) [5]: 0%
- Population Membrane Permeable-Phenotype (%) [5]: 4% and 6%
- Population Mitochondria Different-Phenotype (%) [5]: 0%
- Population Mitotic Cells (%) [5]: 20% and 60%
- Population Normal (%) [5]: 99%
- Population Pyknosed Nuclei (%) [5]: 11% and 12%
- Population Tubulin-Different-Phenotype (%) [5]: 4% and 3%
- Total Cell Count [5]: 169 and 204
- Population Apoptotic (%) [6]: 90% and 59%
- Population Fragmented Nuclei (%) [6]: 8% and 11%
- Population Healthy Nuclei (%) [6]: 71% and 68%
- Population Hoechst High Intensity Objects (%) [6]: 0%
- Population Membrane Permeable-Phenotype (%) [6]: 0% and 4%
- Population Mitochondria Different-Phenotype (%) [6]: 0%
- Population Normal (%) [6]: 100%
- Population Pyknosed Nuclei (%) [6]: 19%
- Population Tubulin-Different-Phenotype (%) [6]: 3% and 7%
- Total Cell Count [6]: 151 and 212

SMILES: CN[C@@H]1C[C@H]2O[C@@](C)([C@@H]1OC)n1c3ccccc3c3c4c(c5c6ccccc6n2c5c31)C(=O)NC4 [STAUROSPORINE]
- Population Apoptotic (%) [2]: 76% and 73% and 72% and 71%
- Population Fragmented Nuclei (%) [2]: 16% and 10% and 13%
- Population Healthy Nuclei (%) [2]: 10% and 6% and 14% and 9%
- Population Hoechst High Intensity Objects (%) [2]: 0% and 1%
- Population Membrane Permeable-Phenotype (%) [2]: 20% and 15% and 7%
- Population Mitochondria Different-Phenotype (%) [2]: 0% and 2%
- Population Mitotic Cells (%) [2]: 23% and 26% and 27% and 28%
- Population Normal (%) [2]: 99% and 100% and 98%
- Population Pyknosed Nuclei (%) [2]: 72% and 82% and 74%
- Population Tubulin-Different-Phenotype (%) [2]: 14% and 10% and 4%
- Population Apoptotic (%) [4]: 95% and 88% and 87%
- Population Fragmented Nuclei (%) [4]: 15% and 21% and 13%
- Population Healthy Nuclei (%) [4]: 5% and 3% and 4% and 2%
- Population Hoechst High Intensity Objects (%) [4]: 0% and 1%
- Population Membrane Permeable-Phenotype (%) [4]: 50% [middle of 4 runs]
- Population Mitochondria Different-Phenotype (%) [4]: 0%
- Population Mitotic Cells (%) [4]: 4% and 11% and 12%
- Population Normal (%) [4]: 100% and 99% and 98%
- Population Pyknosed Nuclei (%) [4]: 78% and 74% and 82% and 84%
- Population Tubulin-Different-Phenotype (%) [4]: 50% [middle of 4 runs]
- Population Apoptotic (%) [6]: 99% and 93% and 92% and 91%
- Population Fragmented Nuclei (%) [6]: 27% and 28% and 20% and 22%
- Population Healthy Nuclei (%) [6]: 3% and 4% and 7% and 6%
- Population Hoechst High Intensity Objects (%) [6]: 0%
- Population Membrane Permeable-Phenotype (%) [6]: 66% [middle of 4 runs]
- Population Mitochondria Different-Phenotype (%) [6]: 0% and 20%
- Population Mitotic Cells (%) [6]: 0% and 6% and 7% and 8%
- Population Normal (%) [6]: 100% and 99%
- Population Pyknosed Nuclei (%) [6]: 69% and 66% and 72% and 71%
- Population Tubulin-Different-Phenotype (%) [6]: 50% and 55% and 45% and 60%
